Assay results reported in ChEMBL document CHEMBL1142361, “Phenylglycine and phenylalanine derivatives as potent and selective HDAC1 inhibitors (SHI-1)” (Bioorg Med Chem Lett, 2008).
In brackets after ≈: the same amount, converted by molar mass.

Legend:
[1] = Log D at pH 7 by HPLC; format: physicochemical; conditions: buffer
HCT-116 = assay: Antiproliferative activity against human HCT116 cells after 72 hrs; format: functional
[2] = Aqueous solubility at pH 7 by HPLC; format: physicochemical; conditions: buffer
Outline: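 A 200 µM sample in PBS-buffered water at pH 7 was agitated 24 h at room temperature and then filtered. A 100 µM reference was fully dissolved in MeOH:MeCN:DMSO (8:1:1). Both were run by the same high-throughput HPLC method, and the peak areas were compared to give the dissolved concentration. The assay caps at 200 µM.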

[3] = Volume of distribution at steady state in dog at 0.5 mg/kg, iv and 1 mg/kg, po; format: ADME, organism-based, Canis lupus familiaris; conditions: in vivo, read-out: Vdss
[4] = Clearance in rat at 2 mg/kg, iv and 4 mg/kg, po; format: ADME, organism-based; conditions: in vivo
[5] = Drug level in HCT116 cells xenografted mouse plasma at ip qd after 4 hrs on day 21
[6] = Bioavailability in rhesus monkey at 1 mg/kg, po; format: ADME, organism-based, Macaca mulatta; conditions: in vivo
[7] = Half life in rhesus monkey at 0.5 mg/kg, iv and 1 mg/kg, po; format: ADME, organism-based, Macaca mulatta; conditions: in vivo
[8] = Drug level in HCT116 cells xenografted mouse plasma at 65 mg/kg, ip qd after 24 hrs on day 21; format: ADME, organism-based, HCT-116; set-up: dose 65 mg/kg, route intraperitoneal
Outline: (§1)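 Mice bearing HCT116 xenografts were dosed ip in a 21-day study at 50, 65 and 80 mg/kg alongside vehicle. Plasma drug levels were measured 2, 4 and 24 h post-dose.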

[9] = Volume of distribution at steady state in rat at 2 mg/kg, iv and 4 mg/kg, po; format: ADME, organism-based; conditions: in vivo, read-out: Vdss
[10] = Selectivity for HDAC1 over HDAC7
[11] = Bioavailability in rat at 4 mg/kg, po; format: ADME, organism-based; conditions: in vivo
[12] = Selectivity for HDAC1 over HDAC5
[13] = Bioavailability in dog at 1 mg/kg, po; format: ADME, organism-based, Canis lupus familiaris; conditions: in vivo
[14] = Volume of distribution at steady state in rhesus monkey at 0.5 mg/kg, iv and 1 mg/kg, po; format: ADME, organism-based, Macaca mulatta; conditions: in vivo, read-out: Vdss
[15] = target: T1, Histone deacetylase 7 (Homo sapiens) (UniProt Q8WUI4); assay: Inhibition of HDAC7
T1 sequence (whole entry): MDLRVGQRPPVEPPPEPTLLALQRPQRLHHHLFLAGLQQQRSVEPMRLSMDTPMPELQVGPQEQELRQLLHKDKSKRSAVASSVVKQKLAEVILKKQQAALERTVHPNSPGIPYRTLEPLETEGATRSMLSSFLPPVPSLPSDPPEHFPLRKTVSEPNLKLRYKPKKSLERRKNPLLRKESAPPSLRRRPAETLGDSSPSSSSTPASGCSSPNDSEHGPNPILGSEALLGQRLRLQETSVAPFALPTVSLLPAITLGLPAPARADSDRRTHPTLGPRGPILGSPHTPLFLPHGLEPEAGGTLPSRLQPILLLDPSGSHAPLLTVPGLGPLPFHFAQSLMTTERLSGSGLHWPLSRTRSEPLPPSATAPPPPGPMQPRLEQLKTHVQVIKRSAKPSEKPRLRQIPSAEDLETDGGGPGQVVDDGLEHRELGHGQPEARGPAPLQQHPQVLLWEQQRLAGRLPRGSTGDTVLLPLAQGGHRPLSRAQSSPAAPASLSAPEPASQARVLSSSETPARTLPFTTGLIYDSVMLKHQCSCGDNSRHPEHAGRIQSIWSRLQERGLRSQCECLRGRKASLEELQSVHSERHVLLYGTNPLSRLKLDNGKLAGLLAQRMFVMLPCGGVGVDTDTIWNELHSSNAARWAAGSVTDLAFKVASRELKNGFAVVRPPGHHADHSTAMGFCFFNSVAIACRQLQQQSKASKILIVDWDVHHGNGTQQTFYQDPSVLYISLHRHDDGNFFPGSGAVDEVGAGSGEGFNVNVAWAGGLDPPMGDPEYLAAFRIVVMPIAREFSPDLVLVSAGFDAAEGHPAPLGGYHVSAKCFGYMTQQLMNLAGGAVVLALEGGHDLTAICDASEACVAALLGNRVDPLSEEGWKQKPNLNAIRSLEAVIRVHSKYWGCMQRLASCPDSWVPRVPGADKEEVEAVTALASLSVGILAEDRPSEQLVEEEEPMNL

[16] = Drug level in HCT116 cells xenografted mouse plasma at ip qd after 24 hrs on day 21
[17] = target: Histone deacetylase 3 (Homo sapiens) (UniProt O15379); assay: Inhibition of HDAC3
Sequence of Histone deacetylase 3 (Homo sapiens) (O15379 whole entry): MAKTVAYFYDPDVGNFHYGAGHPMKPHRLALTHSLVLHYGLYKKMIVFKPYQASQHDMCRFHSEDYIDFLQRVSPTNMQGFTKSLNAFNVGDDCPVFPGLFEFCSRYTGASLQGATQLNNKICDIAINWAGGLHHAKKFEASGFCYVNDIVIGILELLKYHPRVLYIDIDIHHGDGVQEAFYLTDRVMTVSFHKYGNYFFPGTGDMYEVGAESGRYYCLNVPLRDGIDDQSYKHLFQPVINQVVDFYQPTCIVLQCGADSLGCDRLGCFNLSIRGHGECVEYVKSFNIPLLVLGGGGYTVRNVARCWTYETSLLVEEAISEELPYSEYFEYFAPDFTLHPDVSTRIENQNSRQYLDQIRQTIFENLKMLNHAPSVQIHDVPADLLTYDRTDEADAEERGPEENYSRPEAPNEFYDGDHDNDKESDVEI

[18] = Half life in rat at 2 mg/kg, iv and 4 mg/kg, po; format: ADME, organism-based; conditions: in vivo
[19] = Drug level in HCT116 cells xenografted mouse plasma at ip qd after 2 hrs on day 21
[20] = Selectivity for HDAC1 over HDAC2
[21] = Selectivity for HDAC1 over HDAC3
[22] = Clearance in dog at 0.5 mg/kg, iv and 1 mg/kg, po; format: ADME, organism-based, Canis lupus familiaris; conditions: in vivo
[23] = target: T2, Histone deacetylase 11 (Homo sapiens) (UniProt Q96DB2); assay: Inhibition of HDAC11
T2 sequence (whole entry): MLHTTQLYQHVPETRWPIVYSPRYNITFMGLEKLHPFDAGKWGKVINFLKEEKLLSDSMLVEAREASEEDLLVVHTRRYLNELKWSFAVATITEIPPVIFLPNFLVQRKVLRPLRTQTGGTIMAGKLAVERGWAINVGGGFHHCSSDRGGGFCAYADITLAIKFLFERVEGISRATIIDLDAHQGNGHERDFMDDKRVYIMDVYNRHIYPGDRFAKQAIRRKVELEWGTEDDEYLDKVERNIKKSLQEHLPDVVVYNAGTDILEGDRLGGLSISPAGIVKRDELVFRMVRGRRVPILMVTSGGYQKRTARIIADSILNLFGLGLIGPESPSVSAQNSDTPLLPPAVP

[24] = Clearance in rhesus monkey at 0.5 mg/kg, iv and 1 mg/kg, po; format: ADME, organism-based, Macaca mulatta; conditions: in vivo
[25] = target: Histone deacetylase 5 (Homo sapiens) (UniProt Q9UQL6); assay: Inhibition of HDAC5
Sequence of Histone deacetylase 5 (Homo sapiens) (Q9UQL6 whole entry): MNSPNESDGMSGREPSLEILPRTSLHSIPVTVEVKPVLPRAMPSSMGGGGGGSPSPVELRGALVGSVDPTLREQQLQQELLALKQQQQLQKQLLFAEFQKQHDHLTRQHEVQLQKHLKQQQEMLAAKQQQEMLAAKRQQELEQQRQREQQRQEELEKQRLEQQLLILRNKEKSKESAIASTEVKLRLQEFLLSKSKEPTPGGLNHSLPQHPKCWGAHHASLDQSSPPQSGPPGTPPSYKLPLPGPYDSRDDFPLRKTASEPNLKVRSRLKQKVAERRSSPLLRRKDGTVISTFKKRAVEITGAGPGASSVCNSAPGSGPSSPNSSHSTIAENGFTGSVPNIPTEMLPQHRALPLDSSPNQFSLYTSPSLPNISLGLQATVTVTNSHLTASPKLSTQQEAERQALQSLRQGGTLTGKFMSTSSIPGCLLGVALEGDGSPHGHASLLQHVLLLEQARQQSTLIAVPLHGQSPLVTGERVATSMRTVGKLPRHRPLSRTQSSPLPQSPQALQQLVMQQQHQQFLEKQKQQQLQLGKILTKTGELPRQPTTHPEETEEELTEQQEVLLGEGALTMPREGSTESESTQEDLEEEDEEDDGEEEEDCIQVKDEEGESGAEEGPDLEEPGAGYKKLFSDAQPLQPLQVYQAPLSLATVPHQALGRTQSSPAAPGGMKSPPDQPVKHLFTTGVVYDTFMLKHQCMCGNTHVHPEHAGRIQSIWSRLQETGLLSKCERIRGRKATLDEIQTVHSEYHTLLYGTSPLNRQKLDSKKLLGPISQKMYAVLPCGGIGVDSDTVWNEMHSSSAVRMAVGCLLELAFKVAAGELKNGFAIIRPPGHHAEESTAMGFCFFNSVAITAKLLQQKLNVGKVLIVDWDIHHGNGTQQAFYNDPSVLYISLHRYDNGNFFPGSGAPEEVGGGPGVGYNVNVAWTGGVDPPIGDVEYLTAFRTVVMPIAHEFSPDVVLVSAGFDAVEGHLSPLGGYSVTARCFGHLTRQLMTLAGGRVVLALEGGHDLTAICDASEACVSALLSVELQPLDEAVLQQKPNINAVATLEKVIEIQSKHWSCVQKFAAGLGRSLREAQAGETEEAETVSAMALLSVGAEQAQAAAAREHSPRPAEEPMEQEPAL

[26] = Drug level in HCT116 cells xenografted mouse plasma at 65 mg/kg, ip qd after 4 hrs on day 21; format: ADME, organism-based, HCT-116; set-up: dose 65 mg/kg, route intraperitoneal; outline: as §1
[27] = target: T3, Histone deacetylase 8 (Homo sapiens) (UniProt Q9BY41); assay: Inhibition of HDAC8
T3 sequence (whole entry): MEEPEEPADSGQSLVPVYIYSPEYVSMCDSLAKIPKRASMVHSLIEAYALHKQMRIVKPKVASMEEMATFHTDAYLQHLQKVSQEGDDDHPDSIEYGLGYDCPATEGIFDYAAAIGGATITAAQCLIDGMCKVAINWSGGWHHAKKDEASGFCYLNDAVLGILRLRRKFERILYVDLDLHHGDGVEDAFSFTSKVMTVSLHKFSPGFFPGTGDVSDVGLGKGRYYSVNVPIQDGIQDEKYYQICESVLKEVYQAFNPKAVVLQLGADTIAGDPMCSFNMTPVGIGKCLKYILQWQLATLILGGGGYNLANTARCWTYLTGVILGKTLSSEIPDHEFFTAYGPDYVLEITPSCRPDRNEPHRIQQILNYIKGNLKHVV

[28] = Selectivity for HDAC1 over HDAC11
[29] = Drug level in HCT116 cells xenografted mouse plasma at 65 mg/kg, ip qd after 2 hrs on day 21; format: ADME, organism-based, HCT-116; set-up: dose 65 mg/kg, route intraperitoneal; outline: as §1
[30] = Selectivity for HDAC1 over HDAC6
[31] = Selectivity for HDAC1 over HDAC4
[32] = Selectivity for HDAC1 over HDAC8
[33] = Half life in dog at 0.5 mg/kg, iv and 1 mg/kg, po; format: ADME, organism-based, Canis lupus familiaris; conditions: in vivo
[34] = target: T4, Protein deacetylase HDAC6 (Homo sapiens) (UniProt Q9UBN7); assay: Inhibition of HDAC6
T4 sequence (whole entry): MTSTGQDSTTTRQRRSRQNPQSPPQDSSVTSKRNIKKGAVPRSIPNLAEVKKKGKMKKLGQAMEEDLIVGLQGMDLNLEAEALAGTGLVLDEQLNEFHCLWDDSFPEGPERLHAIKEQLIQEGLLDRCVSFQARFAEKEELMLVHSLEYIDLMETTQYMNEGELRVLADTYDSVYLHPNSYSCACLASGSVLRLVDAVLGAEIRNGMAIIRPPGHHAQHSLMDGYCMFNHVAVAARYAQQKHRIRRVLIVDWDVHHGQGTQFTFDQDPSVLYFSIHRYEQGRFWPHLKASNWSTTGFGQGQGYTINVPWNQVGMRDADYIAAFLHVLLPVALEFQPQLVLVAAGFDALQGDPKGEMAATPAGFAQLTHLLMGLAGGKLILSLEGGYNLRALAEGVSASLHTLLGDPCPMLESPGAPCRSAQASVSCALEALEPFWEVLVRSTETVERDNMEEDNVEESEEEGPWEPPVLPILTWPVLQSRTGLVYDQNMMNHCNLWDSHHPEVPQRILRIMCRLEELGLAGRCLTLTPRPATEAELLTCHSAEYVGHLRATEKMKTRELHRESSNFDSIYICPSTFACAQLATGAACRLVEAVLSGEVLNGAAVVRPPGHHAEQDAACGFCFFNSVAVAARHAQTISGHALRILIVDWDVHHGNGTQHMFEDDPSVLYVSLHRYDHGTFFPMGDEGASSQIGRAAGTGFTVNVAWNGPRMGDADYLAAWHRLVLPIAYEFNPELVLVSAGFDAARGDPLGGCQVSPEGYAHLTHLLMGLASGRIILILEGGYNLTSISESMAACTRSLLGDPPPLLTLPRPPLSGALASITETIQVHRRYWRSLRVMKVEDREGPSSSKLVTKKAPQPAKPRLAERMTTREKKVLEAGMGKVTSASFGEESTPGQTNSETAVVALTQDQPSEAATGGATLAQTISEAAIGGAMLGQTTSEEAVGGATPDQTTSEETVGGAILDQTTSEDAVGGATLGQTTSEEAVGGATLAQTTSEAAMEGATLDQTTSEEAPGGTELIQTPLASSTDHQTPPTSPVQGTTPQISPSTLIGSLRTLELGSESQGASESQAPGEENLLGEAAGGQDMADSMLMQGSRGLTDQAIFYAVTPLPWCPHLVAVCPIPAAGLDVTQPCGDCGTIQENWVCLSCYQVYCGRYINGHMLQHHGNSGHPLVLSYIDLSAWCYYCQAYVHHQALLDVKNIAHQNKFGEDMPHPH

[35] = target: Histone deacetylase 4 (Homo sapiens) (UniProt P56524); assay: Inhibition of HDAC4
Sequence of Histone deacetylase 4 (Homo sapiens) (P56524 whole entry): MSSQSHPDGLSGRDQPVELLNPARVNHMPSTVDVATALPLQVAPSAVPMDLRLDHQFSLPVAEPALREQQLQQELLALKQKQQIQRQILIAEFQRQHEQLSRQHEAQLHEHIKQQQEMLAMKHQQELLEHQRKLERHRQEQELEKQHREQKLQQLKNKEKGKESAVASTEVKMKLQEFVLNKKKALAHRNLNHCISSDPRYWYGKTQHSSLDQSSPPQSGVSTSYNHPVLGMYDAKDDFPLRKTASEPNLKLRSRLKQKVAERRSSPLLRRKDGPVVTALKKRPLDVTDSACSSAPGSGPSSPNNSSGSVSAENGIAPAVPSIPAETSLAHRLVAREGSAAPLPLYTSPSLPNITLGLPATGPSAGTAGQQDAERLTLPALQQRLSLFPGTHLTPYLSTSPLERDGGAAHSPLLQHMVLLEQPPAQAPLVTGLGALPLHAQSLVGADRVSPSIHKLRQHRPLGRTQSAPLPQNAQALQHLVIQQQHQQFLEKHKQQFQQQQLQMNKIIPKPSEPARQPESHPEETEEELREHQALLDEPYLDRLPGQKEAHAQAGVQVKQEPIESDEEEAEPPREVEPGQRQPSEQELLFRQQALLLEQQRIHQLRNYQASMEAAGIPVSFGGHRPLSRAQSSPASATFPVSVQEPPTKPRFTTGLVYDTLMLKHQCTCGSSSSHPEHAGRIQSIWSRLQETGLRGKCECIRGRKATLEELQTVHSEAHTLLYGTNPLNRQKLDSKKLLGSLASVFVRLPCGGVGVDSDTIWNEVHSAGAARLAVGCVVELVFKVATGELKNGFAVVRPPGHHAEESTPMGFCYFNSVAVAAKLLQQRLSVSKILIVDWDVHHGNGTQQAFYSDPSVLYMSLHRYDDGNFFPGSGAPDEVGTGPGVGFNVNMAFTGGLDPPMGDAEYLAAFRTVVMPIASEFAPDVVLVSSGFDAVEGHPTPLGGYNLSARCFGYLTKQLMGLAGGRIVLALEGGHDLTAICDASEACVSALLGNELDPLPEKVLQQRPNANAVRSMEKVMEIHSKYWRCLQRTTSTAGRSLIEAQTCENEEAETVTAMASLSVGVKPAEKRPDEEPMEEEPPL

## NC(=O)C(N)c1ccc(C(=O)Nc2cc(-c3cccs3)ccc2N)cc1 (stereo unspecified)
[1]
  logD: 1.49
HCT-116
  Activity: 350 nM
[2]
  solubility: 185 µM (≈ 67.8 µg/mL)

## CNC(=O)C(N)c1ccc(C(=O)Nc2cc(-c3cccs3)ccc2N)cc1 (stereo unspecified)
[3]
  Vd: 3.2 L/kg
[4]
  clearance: 38 mL/min/kg
[5]
  concentration at 4 h: 4.1 µM
[6]
  bioavailability: 5%
[7]
  half-life: 1.6 h
[8]
  concentration at 24 h: 0.02 µM
[9]
  Vd: 7.6 L/kg
[1]
  logD: 1.57
[10]
  Selectivity ratio: > 5000
[11]
  bioavailability: 27%
[12]
  Selectivity ratio: > 5000
[13]
  bioavailability: 17%
[14]
  Vd: 1.6 L/kg
[15]
  Activity: > 50 µM
[16]
  concentration at 24 h: 0.01 µM
[17]
  Activity: 3.4 µM
[18]
  half-life: 5.9 h
[19]
  concentration at 2 h: 17.9 µM
[20]
  Selectivity ratio: 13
[21]
  Selectivity ratio: 340
[22]
  clearance: 11 mL/min/kg
[23]
  Activity: 3.6 µM
[24]
  clearance: 16 mL/min/kg
[25]
  Activity: > 50 µM
[26]
  concentration at 4 h: 10 µM
[27]
  Activity: 35 µM
[28]
  Selectivity ratio: 360
[29]
  concentration at 2 h: 28.6 µM
[30]
  Selectivity ratio: > 5000
[31]
  Selectivity ratio: > 5000
HCT-116
  Activity: 450 nM
[32]
  Selectivity ratio: 3500
[33]
  half-life: 5.4 h
[2]
  solubility: 185 µM (≈ 70.4 µg/mL)
[34]
  Activity: > 50 µM
[35]
  Activity: > 50 µM

## CN(C)C(=O)C(N)c1ccc(C(=O)Nc2cc(-c3cccs3)ccc2N)cc1 (stereo unspecified)
HCT-116
  Activity: 420 nM

## NC(=O)[C@H](N)c1ccc(C(=O)Nc2cc(-c3cccs3)ccc2N)cc1
HCT-116
  Activity: 350 nM

## CNC(=O)C(NC(C)=O)c1ccc(C(=O)Nc2cc(-c3cccs3)ccc2N)cc1 (stereo unspecified)
HCT-116
  Activity: 620 nM

## NC(=O)[C@@H](N)Cc1ccc(C(=O)Nc2cc(-c3cccs3)ccc2N)cc1
HCT-116
  Activity: 260 nM

## CNC(=O)NC(C(=O)NC)c1ccc(C(=O)Nc2cc(-c3cccs3)ccc2N)cc1 (stereo unspecified)
HCT-116
  Activity: 960 nM

## CNC(=O)[C@@H](N)c1ccc(C(=O)Nc2cc(-c3cccs3)ccc2N)cc1
HCT-116
  Activity: 480 nM

## NC(=O)[C@H](N)Cc1ccc(C(=O)Nc2cc(-c3cccs3)ccc2N)cc1
HCT-116
  Activity: 390 nM
